Measurements published in publication PMC11995438 (Bioorganic & medicinal chemistry, 2023).
Values after ≈ are worked out from the molar mass of the structure shown. “Also recorded” adds a separate entry of the source. Values belong to the molecule of their own block, whether it stands above or below them. *1 amine or outer side, *2 acyl side, *3 side chain or, on linkers, in order; H or OH if unused. Where a SMILES comes first, the peptide text is derived from it. [ ]: non-standard residue; d: D form. X1 = CN([C@H](C(=O)[*:2])[C@@H](O)C(N)=O)[*:1]; Pro(4S-Me) = C[C@@H]1CN[C@H](C(=O)O)C1; N(OH)Ala = C[C@H](NO)C(=O)O; Lac = C[C@H](O)C(=O)O; Dha = C=C(N)C(=O)O

Columns and labels:
[1] = Plasma protein binding by equilibrium dialysis, human plasma; assay type: in vitro ADME; conditions: for Plasma Protein Binding Human (%free): 2 μM, equilibrium dialysis 6 h, 37 °C
[2] = Plasma protein binding by equilibrium dialysis, mouse plasma; assay type: in vitro ADME; conditions: for Plasma Protein Binding Mouse (%free): 2 μM, equilibrium dialysis 6 h, 37 °C
[3] = biological target: T1, CYP1A2 (Homo sapiens, UniProt P05177); experiment: P450 inhibition in human hepatic microsomes, CYP1A2; assay type: in vitro ADME; conditions: for Human P450 Inhibition 1A2 %Inh.: at 10 μM
T1 sequence (P05177 1-516): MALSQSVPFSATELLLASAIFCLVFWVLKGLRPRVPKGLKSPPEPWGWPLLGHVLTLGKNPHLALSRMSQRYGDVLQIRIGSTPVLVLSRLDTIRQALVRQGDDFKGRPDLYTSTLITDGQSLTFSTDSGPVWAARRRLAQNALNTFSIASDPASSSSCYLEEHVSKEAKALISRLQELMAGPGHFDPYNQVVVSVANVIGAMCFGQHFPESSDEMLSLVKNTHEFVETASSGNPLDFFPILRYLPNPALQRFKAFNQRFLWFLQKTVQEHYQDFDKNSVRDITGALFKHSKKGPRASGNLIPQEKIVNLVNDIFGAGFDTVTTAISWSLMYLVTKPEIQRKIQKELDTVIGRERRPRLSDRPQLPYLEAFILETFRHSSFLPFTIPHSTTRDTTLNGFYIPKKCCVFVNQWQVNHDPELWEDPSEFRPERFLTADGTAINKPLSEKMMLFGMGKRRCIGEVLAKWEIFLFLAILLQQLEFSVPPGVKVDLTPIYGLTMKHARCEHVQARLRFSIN

[4] = biological target: CYP2C9 (Homo sapiens, UniProt P11712); experiment: P450 inhibition in human hepatic microsomes, CYP2C9; assay type: in vitro ADME; conditions: for Human P450 Inhibition 2C9 %Inh.: at 10 μM
[5] = biological target: CYP2D6 (Homo sapiens, UniProt P10635); experiment: P450 inhibition in human hepatic microsomes, CYP2D6; assay type: in vitro ADME; conditions: for Human P450 Inhibition 2D6 %Inh.: at 10 μM
[6] = biological target: T2, CYP3A4 (Homo sapiens, UniProt P08684); experiment: in vitro; conditions: microsomes
[7] = biological target: T3, gatorbulin site of tubulin (Bos taurus, UniProt P81947+Q6B856); experiment: Binding constants by MTC displacement; parameters: species or system calf; conditions: 10 μM tubulin plus 10 μM MTC, compound up to 100 μM
[8] = system: SK-OV-3 ovarian cancer cells; experiment: MTT viability assay, SK-OV-3; assay type: cell-based; conditions: for IC50: read-out: IC50 SK-OV-3, 48 h
[9] = system: HeLa cervical cancer cells; experiment: MTT viability assay, HeLa; assay type: cell-based; conditions: read-out: IC50 HeLa, 48 h
In short: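 HeLa cells grown in DMEM with 10 % FBS at 37 °C, 5 % CO₂. Seeded at 5000 cells/well, attached overnight, then exposed to a concentration series of test compound or 0.5 % DMSO. MTT read-out 48 h after treatment. IC50 by non-linear regression; mean ± SD, n = 3.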

[10] = system: α-tubulin; experiment: Immunoblot analysis of α-tubulin levels in SK-OV-3 cells; assay type: cell-based; conditions: 16 h
In short: (§1)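 SK-OV-3 cells seeded at 2 × 10⁵/well and attached 24 h. Medium replaced, then ±1 h preincubation with 10 µM MG-132 before test compound or 0.5 % DMSO for 16 h. Whole-cell lysates normalised by BCA, run on 4–12 % SDS-PAGE, blotted to PVDF and detected by chemiluminescence. Densitometry of a representative blot, normalised to GAPDH and to DMSO without MG-132.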

[11] = system: β-tubulin; experiment: Immunoblot analysis of β-tubulin levels in SK-OV-3 cells; assay type: cell-based; conditions: 16 h
In short: as §1

[12] = Kinetic solubility in pH 7.4 phosphate buffered saline; assay type: physicochemical; conditions: 1% DMSO, 24 hours, top concentration 100 μM
[13] = PAMPA permeability; assay type: in vitro ADME; conditions: for Permeability-PAMPA Tested: 5 μM, pH 7.4, 5 hours; for Permeability-PAMPA Predicted level: predicted from PAMPA
[14] = biological target: T3, gatorbulin site of tubulin; conditions: cited from earlier work
[15] = system: SK-OV-3-MDR1-M6/6 cell line; conditions: cited from earlier work
[16] = biological target: human efflux transporter MDR1/P-gp (MDCK cells) (Homo sapiens, UniProt P08183); experiment: MDCK-MDR1 permeability assay; conditions: for Permeability-MDCK-PgP Substrate?: P-gp substrate classification
[17] = biological target: T2, CYP3A4; experiment: P450 inhibition in human hepatic microsomes, CYP3A4; conditions: at 10 μM
[18] = biological target: human MDR1/P-gp (Homo sapiens, UniProt P08183); experiment: MDCK-MDR1 permeability assay; conditions: dog, MDCK-MDR1, pH 7.4
[19] = Hepatic microsomal stability, human; assay type: in vitro ADME; conditions: liver microsomes, pH 7.4
[20] = Hepatic microsomal stability, mouse; assay type: in vitro ADME; conditions: liver microsomes, pH 7.4
[21] = human, liver microsomes, probe tolbutamide, hydroxylation to hydroxytolbutamide
[22] = human, liver microsomes, probe bufuralol, hydroxylation to 4'-hydroxybufuralol

Molecule: NC(=O)N1c2ccccc2C=Cc2ccccc21 [Car, carbamazepine, reference compound]
fraction unbound at 6 h, 2 µM ([1]; human, plasma): 0.25 | fraction unbound at 6 h, 2 µM ([2]; mouse, plasma): 0.36

Molecule: Cc1nc2c([nH]1)c(=O)n(C)c(=O)n2Cc1ccco1 [Fur, furafylline]
inhibition at 40 µM ([3]; human, microsomes): 82% | inhibition at 40 µM [4, 21]: < 10% | inhibition at 40 µM [5, 22]: < 10% | inhibition at 40 µM [6]: < 10%

Molecule: C=C1NC(=O)[C@H](C)N(O)C(=O)[C@H]([C@@H](O)C(N)=O)N(C)C(=O)[C@H](C)OC(=O)[C@@H]2C[C@H](C)CN2C1=O [GB1, Gatorbulin-1] (cyclo([Dha][Pro(4S-Me)][Lac][X1][N(OH)Ala]))
Kb (binding affinity, MTC) ([7]; listed as GB1 (1a)): 2.2 ± 0.7 × 10^6 M^−1 | concentration at which active ([8]; SK-OV-3 and HeLa cells, 48 h): submicromolar | IC50 [8]: 0.216 µM | IC50 [9]: 0.59 µM | reduction of α-tubulin levels ([10]; 10 μM): 80% | effect on α- and β-tubulin levels ([10]; without MG132): induced a reduction of both α- and β-tubulin levels | depletion of β-tubulin ([11]; 3.2 μM): 80% | preference for β-tubulin over α-tubulin depletion [11]: ~ 3 fold | Solubility Kinetic [12]: > 100 µM | Human P450 Inhibition 1A2 %Inh. [3]: 13 %Inh. | Human P450 Inhibition 2C9 %Inh. [4]: < 10 %Inh. | Human P450 Inhibition 2D6 %Inh. [5]: 11 %Inh. | Plasma Protein Binding Human (%free) [1]: 76 %free | Plasma Protein Binding Mouse (%free) [2]: 80 %free | Permeability-PAMPA Tested [13]: 4.5 10^−6 cm/s | Permeability-PAMPA Predicted level [13]: high | binding affinity reported previously [14]: 1.01e+06 M⁻¹ | effectiveness in P-gp overexpressing cells versus parental line [15]: less effective | Permeability-MDCK-PgP Mean Papp A to B ([16]; 2 μM, 90 minutes): 1.8 10^−6 cm/s | Permeability-MDCK-PgP Mean Papp B to A ([16]; 2 μM, 90 minutes): 1.6 10^−6 cm/s | Permeability-MDCK-PgP Substrate? [16]: not a P-gp substrate or is a poor P-gp substrate; also recorded: poor or non- | Human P450 Inhibition 3A4 %Inh. [17]: < 10 %Inh.

Molecule: CC(=O)O[C@H]1C(=O)[C@@]2(C)[C@H]([C@H](OC(=O)c3ccccc3)[C@]3(O)C[C@H](OC(=O)[C@H](O)[C@@H](NC(=O)c4ccccc4)c4ccccc4)C(C)=C1C3(C)C)[C@]1(OC(C)=O)CO[C@@H]1C[C@@H]2O [Pac, paclitaxel, reference compound]
Solubility Kinetic [12]: 1.3 µM (≈ 1.11 µg/mL)

Molecule: CNC(=C[N+](=O)[O-])NCCSCc1ccc(CN(C)C)o1 [Ran, ranitidine, reference compound]
Permeability-PAMPA Predicted level [13]: low

Molecule: Nc1ccc(S(=O)(=O)Nc2ccnn2-c2ccccc2)cc1 [Sul, sulfaphenazole, reference compound]
inhibition at 10 µM ([3]; human, liver microsomes): < 10% | inhibition at 10 µM [5, 22]: < 10%

Molecule: CCN(CC)CCNC(=O)c1c(C)[nH]c(/C=C2\C(=O)Nc3ccc(F)cc32)c1C [Sun, sunitinib]
half-life at 1 µM [19]: 34.5 min | half-life at 1 µM [20]: 13.5 min

Molecule: COc1cc([C@@H]2c3cc4c(cc3[C@H](O)[C@H]3COC(=O)[C@H]23)OCO4)cc(OC)c1OC [podophyllotoxin, reference compound]
Kb (binding affinity, MTC) [7]: 1.5e+07 M⁻¹

Molecule: gatorbulin-2 [GB2]
MTC displacement [7]: no MTC displacement | IC50 [8]: > 100 µM | IC50 [9]: > 100 µM | Solubility Kinetic [12]: > 100 µM | Human P450 Inhibition 1A2 %Inh. [3]: < 10 %Inh. | Human P450 Inhibition 2C9 %Inh. [4]: 18 %Inh. | Human P450 Inhibition 2D6 %Inh. [5]: < 10 %Inh. | Plasma Protein Binding Human (%free) [1]: 60 %free | Plasma Protein Binding Mouse (%free) [2]: 88 %free | Permeability-PAMPA Tested [13]: 8.2 10^−6 cm/s | Permeability-PAMPA Predicted level [13]: high | Human P450 Inhibition 3A4 %Inh. [17]: < 10 %Inh.

Further lines, results first:

inhibition at 1 µM ([3]; human, liver microsomes): 13% | inhibition at 1 µM [4, 21]: 39%
Molecule: CC(=O)N1CCN(c2ccc(OCC3COC(Cn4ccnc4)(c4ccc(Cl)cc4Cl)O3)cc2)CC1 (centres unmarked) [Ket, ketoconazole]

Papp A→B at 90 min, 2 µM [18]: 1.9 ×10⁻⁶ cm/s | Papp B→A at 90 min, 2 µM [18]: 1.5 ×10⁻⁶ cm/s | efflux ratio at 90 min, 2 µM [18]: 0.8 | Permeability-MDCK-PgP Substrate? [16]: poor or non-
Molecule: CC(C)(C)NCC(O)COc1cccc2c1CC(O)C(O)C2 (centres unmarked) [Nad, nadolol]

Papp at 5 h, 5 µM ([13]; PAMPA, pH 7.4): 5.7 ×10⁻⁶ cm/s | Permeability-PAMPA Predicted level [13]: high
Molecule: CC(C)NCC(O)COc1cccc2ccccc12 (centres unmarked) [Pro, propranolol, reference compound]

inhibition at 10 µM ([3]; human, liver microsomes): < 10% | inhibition at 10 µM [4, 21]: < 10% | Papp A→B at 90 min, 2 µM [18]: 1.6 ×10⁻⁶ cm/s | Papp B→A at 90 min, 2 µM [18]: 11.1 ×10⁻⁶ cm/s
Molecule: C=C[C@H]1C[N@@]2CC[C@H]1C[C@@H]2[C@@H](O)c1ccnc2ccc(OC)cc12 [Qui, quinidine]
